# Experimental data as given in ChEMBL document CHEMBL1138529, “Efficacy, pharmacokinetics, and metabolism of tetrahydroquinoline inhibitors of Plasmodium falciparum protein farnesyltransferase” (Antimicrob Agents Chemother, 2007).
# Columns and labels:
# [1] = Permeability from basolateral to apical side in human Caco-2 cells; type: ADME, cell-based; settings: read-out: permeability
# In short: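 Caco-2 clone TC7 grown on laminin-coated porous inserts and used 19-21 days after seeding; integrity checked by TEER and [3H]mannitol flux. Monolayers equilibrated 30 min at 37°C in HBSS/5 mM HEPES pH 7.4. Compound at 50 μM final added to basolateral donor side. Apical receiver sampled at 60 min, 37°C with shaking; LC/MS; Papp calculated from 60-min concentrations.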
# Mus musculus [2] = experiment: Toxicity in BALB/c mouse at 50 mg/kg, po; type: organism-based; design: dose 50 mg/kg, route oral; settings: in vivo
# Mus musculus [3] = experiment: Plasma concentration in BALB/c mouse at 50 mg/kg, po; type: ADME, organism-based; design: dose 50 mg/kg, route oral; settings: in vivo
# In short: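 Female BALB/c mice, 8-10 weeks, three per group. Single 50 mg/kg oral gavage in 3% EtOH-7% Tween 80-90% normal saline. Plasma collected by tail bleed at set times, frozen at −20°C, acetonitrile-extracted with internal standard, quantified by LC/MS.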
# [4] = Permeability from apical to basolateral side in human Caco-2 cells; type: ADME, cell-based; settings: read-out: permeability
# Rattus norvegicus = experiment: Toxicity in Sprague-Dawley rat at 50 mg/kg, po; type: organism-based; design: dose 50 mg/kg, route oral; settings: in vivo
# In short: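 Female Sprague-Dawley rats, 10-12 weeks, three per group. 50 mg/kg oral gavage in 3% EtOH-7% Tween 80-90% normal saline. Saphenous vein plasma sampled over time, and animals observed for adverse reactions.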
# [5] = Cmax in Sprague-Dawley rat at 50 mg/kg, po; type: ADME, organism-based; design: dose 50 mg/kg, route oral; settings: in vivo
# In short: (§1)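 50 mg/kg by oral gavage in 3% EtOH-7% Tween 80-90% normal saline to groups of three females (BALB/c mice, 8–10 weeks, tail bleed; Sprague-Dawley rats, 10–12 weeks, saphenous vein). Plasma extracted with acetonitrile/internal standard, LC/MS; means of three animals. Oral elimination half-life depends on absorption rate as well as elimination.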
# [6] = Metabolic stability in mouse liver microsomes; type: ADME, Microsome
# In short: (§2)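 Pooled female liver microsomes at 0.5 mg/ml in 0.1 M potassium phosphate pH 7.4, 3 mM MgCl2, 1 mM EDTA, with NADPH regenerating system (1 mM NADP+, 5 mM glucose-6-phosphate, 1 U/ml G6PDH). Preincubated 10 min at 37°C, then compound added to 1 μM final. Time points quenched with 3 volumes acetonitrile plus internal standard; parent quantified by LC/MS; half-life reported.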
# [7] = Elimination half life in BALB/c mouse at 50 mg/kg, po; type: ADME, organism-based; design: dose 50 mg/kg, route oral; settings: in vivo, read-out: beta t1/2; in short: as §1
# [8] = AUC in BALB/c mouse at 50 mg/kg, po; type: ADME, organism-based; design: dose 50 mg/kg, route oral; settings: plasma
# In short: (§3)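 Three female BALB/c mice (lines for mice, 8–10 weeks) or three female Sprague-Dawley rats (10–12 weeks) per group; 50 mg/kg oral gavage in 3% EtOH-7% Tween 80-90% normal saline. Plasma sampled at set times (tail bleed in mice, saphenous vein in rats), extracted with acetonitrile plus internal standard, quantified by LC/MS; AUC as mean of three animals.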
# [9] = AUC in Sprague-Dawley rat at 50 mg/kg, po; type: ADME, organism-based; design: dose 50 mg/kg, route oral; settings: plasma; in short: as §3
# [10] = Cmax in BALB/c mouse at 50 mg/kg, po; type: ADME, organism-based; design: dose 50 mg/kg, route oral; settings: in vivo; in short: as §1
# [11] = Elimination half life in Sprague-Dawley rat at 50 mg/kg, po; type: ADME, organism-based; design: dose 50 mg/kg, route oral; settings: in vivo, read-out: beta t1/2; in short: as §1
# [12] = Metabolic stability in rat liver microsomes; type: ADME, Microsome; in short: as §2
# [13] = Inhibition of Plasmodium falciparum protein farnesyltransferase by SPA method
# Plasmodium falciparum [14] = experiment: Antiplasmodial activity against Plasmodium falciparum by [3H]hypoxanthine uptake; type: functional; settings: read-out: ED50 (the source's name)
# In short: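 Asynchronous P. falciparum (3D7 or K1) in RPMI 1640 with 20% heat-inactivated human A+ plasma, 0.5% parasitemia and 0.5% hematocrit; compound serially diluted, top final 5 μM, 48 h at 37°C under 5% CO2/5% O2/90% N2, then [8-3H]hypoxanthine 0.3 μCi added for 24 h.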
# Plasmodium falciparum [15] = experiment: Antiplasmodial activity against chloroquine-sensitive Plasmodium falciparum 3D7 by [3H]hypoxanthine uptake; type: functional; settings: read-out: ED50 (the source's name)
# In short: (§4)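 Asynchronous cultures at 0.5% parasitemia and 0.5% hematocrit in RPMI 1640 with 20% heat-inactivated human A+ plasma, exposed to serially diluted inhibitor (top final 5 μM, from DMSO stock) under 5% CO2/5% O2/90% N2 at 37°C for 48 h. [3H]hypoxanthine was then added for 24 h and harvested counts were background-subtracted against DMSO-only controls. ED50 came from linear regression, as the mean of duplicates.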
# Plasmodium falciparum [16] = experiment: Antiplasmodial activity against chloroquine-resistant Plasmodium falciparum K1 by [3H]hypoxanthine uptake; type: functional; settings: read-out: ED50 (the source's name); in short: as §4
Compound,Papp B→A [1],Activity (Mus musculus [2]),concentration (Mus musculus [3]),Papp A→B [4],Activity (Rattus norvegicus),Cmax [5],half-life [6],half-life [7],AUC [8],AUC [9],Cmax [10],half-life [11],half-life [12],IC50 [13],EC50 (Plasmodium falciparum [14]),EC50 (Plasmodium falciparum [15]),EC50 (Plasmodium falciparum [16])
Cn1cncc1CN1CC(N(Cc2cccc(-n3cccc3)c2)S(=O)(=O)c2ccccn2)Cc2cc(C#N)ccc21 (stereo unspecified),12.1 ×10⁻⁶ cm/s,Non-toxic,9.8 µM,2.3 ×10⁻⁶ cm/s,,,,,,,,,,,,,
Cn1cnc(S(=O)(=O)N(Cc2ccc(C(F)(F)F)o2)C2Cc3cc(C#N)ccc3N(Cc3cncn3C)C2)c1 (stereo unspecified),72.5 ×10⁻⁶ cm/s,Non-toxic,3.9 µM,0.7 ×10⁻⁶ cm/s,Non-toxic,3.4 µM,3.4 min,30 min,4.55 µM·h,5.42 µM·h,3.9 µM,26 min,16 min,,,,
Cn1cncc1CN1CC(N(CCn2cccc2)S(=O)(=O)c2ccccn2)Cc2cc(C#N)ccc21 (stereo unspecified),45.5 ×10⁻⁶ cm/s,Non-toxic,13.6 µM,12.4 ×10⁻⁶ cm/s,Non-toxic,5.4 µM,4.9 min,40 min,15.9 µM·h,11.6 µM·h,13.5 µM,62 min,10.4 min,,,,
Cc1noc(C)c1CN(C1Cc2cc(C#N)ccc2N(Cc2cncn2C)C1)S(=O)(=O)c1ccccn1 (stereo unspecified),67.1 ×10⁻⁶ cm/s,Non-toxic,15 µM,8 ×10⁻⁶ cm/s,,,,,,,,,,,,,
CC(C)OC(=O)N1CCC(CN(C2Cc3cc(C#N)ccc3N(Cc3cncn3C)C2)S(=O)(=O)c2ccccn2)CC1 (stereo unspecified),,Non-toxic,,1 ×10⁻⁶ cm/s,Non-toxic,4.5 µM,,,,10.9 µM·h,,,,0.5 nM,16 nM,,
CC(C)COC(=O)N1CCC(CN(C2Cc3cc(C#N)ccc3N(Cc3cncn3C)C2)S(=O)(=O)c2ccccn2)CC1 (stereo unspecified),,,,,,8.4 µM,5.1 min,26 min,4.67 µM·h,33.8 µM·h,5.4 µM,62 min,18 min,0.7 nM,62 nM,62 nM,62 nM
Cn1cnc(S(=O)(=O)N(CCn2cccc2)C2Cc3cc(C#N)ccc3N(Cc3cncn3C)C2)c1 (stereo unspecified),53 ×10⁻⁶ cm/s,Non-toxic,0.8 µM,0.3 ×10⁻⁶ cm/s,,,,,,,,,,,,,
CCOC(=O)N1CCC(CN(C2Cc3cc(C#N)ccc3N(Cc3cncn3C)C2)S(=O)(=O)c2ccccn2)CC1 (stereo unspecified),,Non-toxic,,2.6 ×10⁻⁶ cm/s,Non-toxic,,,,,,,,12 min,0.6 nM,55 nM,55 nM,40 nM
Cn1cnc(S(=O)(=O)N(CC(=O)NC(C)(C)C)C2Cc3cc(-c4ccccc4)ccc3N(Cc3cncn3C)C2)c1 (stereo unspecified),,,,,Non-toxic,4.1 µM,98 min,88 min,15.7 µM·h,13.5 µM·h,5 µM,106 min,165 min,,,,
CC[C@]1(O)C[C@@H]2CN(CCc3c([nH]c4ccccc34)[C@@](C(=O)OC)(c3cc4c(cc3OC)N(C)[C@H]3[C@@](O)(C(=O)OC)[C@H](OC(C)=O)[C@]5(CC)C=CCN6CC[C@]43[C@@H]65)C2)C1 [VINBLASTINE],41.9 ×10⁻⁶ cm/s,,,0.1 ×10⁻⁶ cm/s,,,,,,,,,,,,,
Cn1cncc1CN1CC(N(Cc2ccccn2)S(=O)(=O)c2ccccn2)Cc2cc(C#N)ccc21 (stereo unspecified),73.3 ×10⁻⁶ cm/s,Non-toxic,5.7 µM,1.6 ×10⁻⁶ cm/s,,,,,,,,,,,,,
Cn1cncc1CN1CC(N(Cc2ccc(S(C)(=O)=O)cc2)S(=O)(=O)c2ccccn2)Cc2cc(C#N)ccc21 (stereo unspecified),50.1 ×10⁻⁶ cm/s,Non-toxic,0.15 µM,0.2 ×10⁻⁶ cm/s,,,,,,,,,,,,,
Cn1cnc(S(=O)(=O)N(Cc2cccc(-n3cccc3)c2)C2Cc3cc(C#N)ccc3N(Cc3cncn3C)C2)c1 (stereo unspecified),52.1 ×10⁻⁶ cm/s,Non-toxic,1.1 µM,0.2 ×10⁻⁶ cm/s,,,,,,,,,,,,,
Cn1cncc1CN1CC(N(CC2CCN(C(=O)OCc3ccccc3)CC2)S(=O)(=O)c2ccccn2)Cc2cc(C#N)ccc21 (stereo unspecified),,Non-toxic,,1 ×10⁻⁶ cm/s,Non-toxic,4.5 µM,,,,10.9 µM·h,,,,0.5 nM,16 nM,,
Cn1cnc(S(=O)(=O)N(Cc2ccccn2)C2Cc3cc(C#N)ccc3N(Cc3cncn3C)C2)c1 (stereo unspecified),23.9 ×10⁻⁶ cm/s,Non-toxic,1 µM,0.2 ×10⁻⁶ cm/s,,,,,,,,,,,,,
CC(C)NCC(O)COc1cccc2ccccc12 (stereo unspecified) [PROPRANOLOL],83.4 ×10⁻⁶ cm/s,,,28.9 ×10⁻⁶ cm/s,,,,,,,,,,,,,
